Screening results: PubChem, several laboratories
Only some compounds are listed: those with a hit (about 2% of all), similar ones and a draw of the others.
NR2E3 ag-1: agonists of human NR2E3 nuclear receptor. Q9Y5X4. CHO-S Gal4-NCOR/VP16-NR2E3 two-hybrid, luciferase. inhibition of corepressor binding, % at 3.98 µM. 360,000 compounds, 0.35% hits;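 active = inhibition above the mean of all tested compounds plus 3 SD, cut at about 70% in these data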;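 also: 0% = DMSO with NR2E3 transfected cells and 100% = cells lacking NR2E3 construct; higher means lower luciferase signal from less NR2E3 corepressor binding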
Target sequence (Q9Y5X4 whole entry, looked up, the tested form may be a part): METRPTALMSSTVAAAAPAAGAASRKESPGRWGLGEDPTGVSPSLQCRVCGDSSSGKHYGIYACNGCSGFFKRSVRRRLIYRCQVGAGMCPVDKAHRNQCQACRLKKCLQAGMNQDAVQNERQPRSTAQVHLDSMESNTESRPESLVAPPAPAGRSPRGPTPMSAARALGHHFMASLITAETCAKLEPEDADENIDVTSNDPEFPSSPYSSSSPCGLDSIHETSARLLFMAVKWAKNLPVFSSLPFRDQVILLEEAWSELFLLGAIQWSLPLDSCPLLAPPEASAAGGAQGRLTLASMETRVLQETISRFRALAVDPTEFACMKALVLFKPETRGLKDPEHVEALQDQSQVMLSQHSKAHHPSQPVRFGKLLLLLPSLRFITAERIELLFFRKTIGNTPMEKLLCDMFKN
Myeloid diff 2: promotes myeloid progenitor differentiation | ER-HoxA9 myeloid progenitors, lysozyme-GFP differentiation, flow cytometry | calls only at 10 µM | 360,000 compounds, 1% hits | AID 624256;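 active = normalized GFP-positive differentiation at or above the plate's own cutoff, the solvent-only control mean plus 3 SD; inconclusive = no clear call, values can overlap the other calls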;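 also: cells exposed to compound for four days before flow analysis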
T cell HTS: modulates CD8 T cell binding to vesicles. 330,000 compounds, 0.068% hits. response (vesicle binding), % at 7 µM. 2C CD8+ T cell-vesicle binding, flow cytometry; stronger effect = lower value. AID 2052;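 active = response, share of CD8 T cells binding vesicles, and their 90th percentile fluorescence all below set limits, cut at about 80% in these data, passing the limit was not always enough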;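 also: values below 100% mean blocked vesicle binding to the CD8+ T cells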
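Read-out – percent CD8+ FL2 mean versus row control · System – murine 2C transgenic CD8+ T lymphocytes · Times – 1.5 h cell–vesicle binding at 37 °C, then 20 min icy labelling · Control set – naked vesicles low, QL9 vesicles with vehicle high · Detection – cytometric PE anti-B7-1 and Alexa647 anti-CD8 signals after 1% paraformaldehyde fixation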
GAA850 FXN act: frataxin GAA850 promoter activation | HEK293 lucGAA850 FXN promoter luciferase reporter, 24 h; percent of 10 µM SAHA response | activation, % at 6 µM | 360,000 compounds, 0.56% hits;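 active = activation above the average of all compounds screened plus 3 SD, cutoff fixed separately per campaign, cut at about 7.5% in these data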;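 also: 0% = DMSO wells and 100% = 10 µM SAHA wells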
NR2E3 ag-2: activates human photoreceptor nuclear receptor NR2E3; 320,000 compounds, 0.12% hits; AID 2300; Q9Y5X4; GST-NR2E3/biotin-RetCOR TR-FRET, 1536-well; inhibition of corepressor binding, % at 4.78 µM;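 active = percent inhibition above the cutoff of mean plus 3 SD of all tested compounds, set per screening campaign, cut at about 20% in these data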;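 also: 0% = DMSO wells and 100% = biotin wells as full block of FRET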
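System: GST-tagged NR2E3 plus biotinylated RetCOR corepressor; Amount: 1.35 nM GST-tagged NR2E3 final; Dosing: single nominal compound dose of 4.8 µM; Schedule: 5 h incubation at 4 °C; Technique: TR-FRET with europium anti-GST and streptavidin-D2, 340 nm excitation; Controls: biotin wells as high control, 0.6% DMSO wells as low control.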
* = called active by the depositor; i = inactive; u = inconclusive; x = no result given; + = active, no number.

SMILES	NR2E3 ag-1	Myeloid diff 2	T cell HTS	GAA850 FXN act	NR2E3 ag-2
c1ccc2c(c1)CC1(CCCCC1)n1nnnc1-2	8	+	272	-3	4
O=C1CCC(C(=O)OCC(=O)c2ccccc2)N1 (stereo not given)	-22	i	247	-1	3
Cc1ccc2ncc(S(=O)(=O)c3ccccc3)c(N3CCCCC3C)c2c1 (stereo not given)	-19	+	795	1	3
COc1cc(Cl)c(NC2=CC(=O)C(=O)c3ccccc32)c(OC)c1	-14	+	108	-3	1
CNC(C)C#Cc1ccc2oc3cccc(OC)c3c(=O)c2c1 (stereo not given)	-33	i	103	7.8*	-3
O=Cc1ccc(-c2nc3ccccc3s2)o1	-151	i	202	5	1
COc1ccc(N2CCN(C(=O)COC(=O)c3ccco3)CC2)cc1	14	+	166	-1	2
CCOc1ccc(OCCC(=O)Nc2ccc(N3CCOCC3)cc2N2CCOCC2)cc1	-25	i	x	1	x
COc1ccc(C(C)NCCC(c2ccc(OC(C)C)cc2)c2ccccc2OC)cc1 (stereo not given)	-1	+	119	-5	x
O=S(=O)(c1ccc(N2CCCC2)cc1)C(F)(F)F	21	+	154	1	0
COc1ccc(C(=O)C2CCCN(C(=O)c3ccc(CSC)o3)C2)cc1F (stereo not given)	9	i	144	2	2
C#CCOCCOCCOCCNc1nc(N2CCN(C(=O)[C@H](C(C)C)n3cc(CCO)nn3)CC2)nc(N2CCN(C(=O)[C@H]([C@@H](C)CC)n3cc(CCCCN)nn3)CC2)n1	5	i	359	-1	-1
CN(C)c1ccc(N=C/C=C2\N(C)c3ccccc3C2(C)C)cc1	-43	+	239	-5	-6
CC(C)[C@H](NC(=O)[C@@H]1Cc2c([nH]c3ccccc23)C2c3ccccc3C(=O)N21)C(=O)N1CCC[C@H]1C(=O)O (stereo not given in full)	-18	i	x	-2	x
O=C(Nc1ccc2c(c1)CCCN2C(=O)c1cccs1)c1ccccc1	-2	+	302	-1	3
O=C(Nc1ccccc1N1CCCC1)c1cc2ccccc2o1	-38	i	276	1	1
COc1ccc(C(=O)COC(=O)c2ccc(OC)c(OC)c2)cc1OC	0	i	84	3	2
COCC(=O)N[C@H]1C=C[C@@H](CC(=O)NCc2ccccc2OC)O[C@@H]1CO	x	i	x	x	x
Cc1cc(Br)ccc1SCC(=O)OCC(=O)c1c(N)n(C)c(=O)n(C)c1=O	14	+	308	0	2
Cn1cc(-c2csc(C(O)c3ccc(F)c(F)c3)n2)cn1 (stereo not given)	-3	i	x	2	x
COc1ccc(CC(=O)NCCS(=O)(=O)N2CCN(c3ccccc3OC)CC2)cc1	-4	i	364	-2	2
COc1ccc(/C(N)=N/OC(=O)C2CCCCC2)cc1OC	-68	i	169	9.0*	1
COc1ccc(C(=O)Nc2cc(C(=O)c3ccccc3)c(C)oc2=O)cc1	-29	i	218	12*	1
O=C(Nc1ccccc1F)Nc1cccnc1Cl	-12	i	527	2	1
CN(C)C(=O)COC(=O)c1ccccc1NC(=O)c1ccco1	14	+	375	2	1
Cc1ccc(N(C)S(=O)(=O)c2ccc3c(c2)CC(C)N3C(=O)C2CC2)cc1 (stereo not given)	1	+	428	3	-1
O=C(Cc1ccc(F)cc1)N1CCN(c2ccc([N+](=O)[O-])cc2)CC1	45	+	193	-14	x
CCOC(=O)CCCNC(=O)CSc1nnc(-c2ccccc2)c(-c2ccccc2)n1	-30	i	283	0	0
O=C1C(C2=C(O)c3ccccc3C2=O)=Nc2ccccc21	-21	+	784	1	1
CC(=O)Nc1cccc(-c2ccnc3c2CC(C)(C(=O)NCc2ccc(F)c(F)c2)O3)c1 (stereo not given)	-5	+	x	-4	x
